Source: paper PMC7196279 (Biomedicine & pharmacotherapy = Biomedecine & …, 2020)
Read-outs that look alike come from different tables or passages of the source. Bridges are numbered along the chain shown (N, C = ends). Where no end group is shown, it is not given here.

Experiments:
[1] = system: Ca^2+-activated K^+ channels; details: mOT receptor CHO cells, cited from earlier work
[2] = system: Ca^2+-activated K^+ channels; assay type: cell-based, Chinese hamster; details: qOT receptor CHO cells; for inhibition of AVP induced hyperpolarization / inhibition of Leu^8-OT induced hyperpolarization / inhibition of Pro^8-OT induced hyperpolarization: inhibitor pretreatment
Procedure, shortened: (§1)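 Receptor-expressing CHO-K1 cells were loaded with FMP Blue in Locke's buffer (pH 7.4) at 37 °C for 35 min. Paxilline, TRAM-34 and/or apamin were then added, followed by 10 min more incubation. Baseline was read for 60 s, then log concentrations of agonist were added and ex 530/em 565 nm was read every 2 s for 200 s. NS-1619 or SKA-31 stimulation followed paxilline (30 μM) or TRAM-34 pretreatment respectively. Response was FMIN − F0. N = 3 experiments, 10 replicates per dose.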

[3] = system: Ca^2+-activated K^+ channels; assay type: cell-based, Chinese hamster; details: hOT receptor CHO cells, inhibitor pretreatment
[4] = system: Ca^2+-activated K^+ channels; assay type: cell-based, Chinese hamster; details: mOT receptor CHO cells, inhibitor pretreatment
[5] = system: Ca^2+-activated K^+ channels; details: hOT receptor CHO cells, cited from earlier work
[6] = system: Ca^2+-activated K^+ channels; assay type: cell-based, Chinese hamster; details: tOT receptor CHO cells; for inhibition of AVP induced hyperpolarization / inhibition of Leu^8-OT induced hyperpolarization / inhibition of Pro^8-OT induced hyperpolarization: inhibitor pretreatment
Procedure, shortened: as §1

[7] = target: T1, macaque oxytocin receptor (qOTR) (Macaca mulatta, UniProt P56494); experiment: Ca2+ mobilization assay; assay type: cell-based
T1 sequence (P56494 1-389): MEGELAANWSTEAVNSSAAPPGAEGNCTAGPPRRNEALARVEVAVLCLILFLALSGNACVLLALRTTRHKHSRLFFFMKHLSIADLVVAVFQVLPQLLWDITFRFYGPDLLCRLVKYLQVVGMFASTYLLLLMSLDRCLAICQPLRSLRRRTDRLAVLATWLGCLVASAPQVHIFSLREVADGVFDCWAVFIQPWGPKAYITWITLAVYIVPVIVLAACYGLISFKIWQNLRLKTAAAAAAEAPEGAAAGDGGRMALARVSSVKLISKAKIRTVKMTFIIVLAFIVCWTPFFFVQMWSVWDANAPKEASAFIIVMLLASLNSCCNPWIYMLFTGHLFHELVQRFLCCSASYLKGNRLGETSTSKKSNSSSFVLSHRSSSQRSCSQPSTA

[8] = system: sarco/endoplasmic reticulum calcium ATPase (SERCA); assay type: cell-based; details: all four OT receptor cell lines, thapsigargin pretreatment
Procedure, shortened: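 Cells were incubated with FMP Blue in Locke's buffer at 37 °C for 40 min. Thapsigargin was added, followed by 5 min more incubation. The membrane potential assay was then run with agonist concentration series. Fluorescence was read at ex 530/em 565 nm every 2 s for 200 s after a 60 s baseline. Response was FMIN − F0.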

[9] = system: sarco/endoplasmic reticulum calcium ATPase (SERCA); assay type: cell-based; details: all four lines, thapsigargin pretreatment 1 μM final concentration
Procedure, shortened: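 Fluo-3 AM-loaded cells (60 min, 37 °C) were washed four times and treated with thapsigargin (1 μM final) for 5 min. The Ca2+ mobilization assay was then run with agonist concentration series, with untreated controls in parallel on the same plates. The Fluo-3 read was FMAX − F0. N = 3 experiments, five replicates per dose.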

[10] = target: Human Kappa-opioid (κO) receptor (Homo sapiens, UniProt P41145); experiment: Membrane potential assay in κOR-CHO cells; assay type: cell-based; details: κOR-CHO cells pretreated with pertussis toxin
Gi/o = assay type: cell-based; details: PTX 150 ng/ml

Chain of Human Kappa-opioid (κO) receptor (P41145 whole entry): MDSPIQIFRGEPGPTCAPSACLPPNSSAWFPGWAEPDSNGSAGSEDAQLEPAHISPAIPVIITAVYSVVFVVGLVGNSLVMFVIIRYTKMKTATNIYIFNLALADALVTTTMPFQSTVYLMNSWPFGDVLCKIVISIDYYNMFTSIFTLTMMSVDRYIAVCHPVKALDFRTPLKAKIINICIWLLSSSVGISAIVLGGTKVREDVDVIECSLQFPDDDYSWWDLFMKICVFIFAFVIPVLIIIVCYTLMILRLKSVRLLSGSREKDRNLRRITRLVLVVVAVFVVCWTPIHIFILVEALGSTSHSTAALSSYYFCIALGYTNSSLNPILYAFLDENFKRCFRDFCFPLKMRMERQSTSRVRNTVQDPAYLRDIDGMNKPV

For `CC(C)(O)[C@H]1O[C@H]2CC[C@@]3(C)[C@@](O)(CC[C@H]4Cc5c([nH]c6ccccc56)[C@@]43C)C2=CC1=O` [paxilline], the “effect on BKCa activator NS-1619 response” value [1] is listed as “inhibited”, the “block of NS-1619 evoked hyperpolarization” value ([2]; 30 μM paxilline) is listed as 72% and the “inhibition of AVP induced hyperpolarization” value [2] is listed as 20%. For the same compound, the “inhibition of Leu^8-OT induced hyperpolarization” value [2] was 46%, the “inhibition of Pro^8-OT induced hyperpolarization” value [2] was 35% and the “inhibition of AVP induced hyperpolarization” value [3] was 52%. For the same compound, the “inhibition of AVP induced hyperpolarization” value [4] was 20%, the “effect on BKCa activator NS-1619 response” value [5] was “inhibited” and the “block of NS-1619 evoked hyperpolarization” value ([6]; 30 μM paxilline) was 80%. The “inhibition of AVP induced hyperpolarization” value [6] was 13%, the “inhibition of Leu^8-OT induced hyperpolarization” value [6] was 38% and the “inhibition of Pro^8-OT induced hyperpolarization” value [6] was 39%.

In the case of “apamin: selective inhibitor of SKCa channels (CNCKAPETALCARRCQQH-NH2; disulfide 1-11, 3-15; UniProt P01500 28-45, looked up)”, the “contribution to (inhibition of) Leu^8-OT induced membrane hyperpolarization” value ([1]; apamin pretreatment) is listed as no more than 15%, the “contribution to (inhibition of) Pro^8-OT induced membrane hyperpolarization” value ([1]; apamin pretreatment) is listed as no more than 15% and the “inhibition of AVP induced hyperpolarization” value [2] is listed as “did not significantly affect”. The “inhibition of Leu^8-OT induced hyperpolarization” value [2] was no more than 15%, the “inhibition of Pro^8-OT induced hyperpolarization” value [2] was no more than 15% and the “inhibition of AVP induced hyperpolarization” value ([2]; listed as Apamin) was no more than 15%. For the same compound, the “inhibition of AVP induced hyperpolarization” value [3] was “did not significantly affect”, the “inhibition of AVP induced hyperpolarization” value ([3]; listed as Apamin) was no more than 15% and the “inhibition of AVP induced hyperpolarization” value [4] was “did not significantly affect”. For the same compound, the “inhibition of AVP induced hyperpolarization” value ([4]; listed as Apamin) was no more than 15%, the “contribution to (inhibition of) Leu^8-OT induced membrane hyperpolarization” value ([5]; apamin pretreatment) was no more than 15% and the “contribution to (inhibition of) Pro^8-OT induced membrane hyperpolarization” value ([5]; apamin pretreatment) was no more than 15%. The “inhibition of AVP induced hyperpolarization” value [6] was “did not significantly affect”, the “inhibition of Leu^8-OT induced hyperpolarization” value [6] was no more than 15% and the “inhibition of Pro^8-OT induced hyperpolarization” value [6] was no more than 15%. For the same compound, the “inhibition of AVP induced hyperpolarization” value ([6]; listed as Apamin) was no more than 15%.

Work on `NC(=O)CC[C@@H]1NC(=O)[C@H](Cc2ccccc2)NC(=O)[C@H](Cc2ccc(O)cc2)NC(=O)[C@@H](N)CSSC[C@@H](C(=O)N2CCC[C@H]2C(=O)N[C@@H](CCCN=C(N)N)C(=O)NCC(N)=O)NC(=O)[C@H](CC(N)=O)NC1=O` [AVP, arginine vasopressin] yielded an EC50 [7] of 0.0498 µM.

For `C/C=C(/C)C(=O)O[C@H]1C(C)=C2[C@H]([C@@H]1OC(=O)CCCCCCC)[C@@](C)(OC(C)=O)C[C@H](OC(=O)CCC)[C@@]1(O)[C@H]2OC(=O)[C@@]1(C)O` [thapsigargin], the “effect on hyperpolarization produced by AVP, Leu^8-OT, and Pro^8-OT” value [8] was “eliminated” and the “effect on AVP and OT-analog evoked increases in Ca2+” value [9] was “blocked”.

In the case of `Clc1ccccc1C(c1ccccc1)(c1ccccc1)n1cccn1` [TRAM-34], the “effect on hyperpolarizing response to KCa3.1 channel opener SKA31” value [1] is listed as “inhibited”, the “inhibition of SKA-31 hyperpolarization” value ([2]; 300 nM TRAM-34 pretreatment) is listed as 92% and the “inhibition of AVP induced hyperpolarization” value [3] is listed as 61%. For the same compound, the “inhibition of AVP induced hyperpolarization” value [4] was 33%, the “effect on hyperpolarizing response to KCa3.1 channel opener SKA31” value [5] was “inhibited” and the “inhibition of SKA-31 hyperpolarization” value ([6]; 300 nM TRAM-34 pretreatment) was 78%. For the same compound, the “inhibition of AVP induced hyperpolarization” value [6] was 25%, the “inhibition of Leu^8-OT induced hyperpolarization” value [6] was 38% and the “inhibition of Pro^8-OT induced hyperpolarization” value [6] was 37%.

With Pertussis toxin the “effect on DynorphinA1-13-NH2 hyperpolarizing response” value [10] was “abolished”, the “effect on AVP induced hyperpolarization” value (Gi/o; any of the four cell lines (mOTR, tOTR, qOTR, hOTR)) was “did not inhibit” and the “effect on Leu^8-OT induced hyperpolarization” value (Gi/o; tOT or qOT receptor cell lines) was “did not inhibit”. The “effect on Pro^8-OT induced hyperpolarization” value (Gi/o; tOT or qOT receptor cell lines) was “did not inhibit”.
